# Activity calls are given as the source filed them. No cut-off for these calls is given here. Numbered stars: 1 amine (or outer) side, 2 acyl side, 3 side chain; on linkers, the order of the positions; unused ones are H or OH. Square brackets hold non-standard residues; d marks the D form. Peptide text beside a SMILES is read from it. X1 = N[C@@H](Cc1ccccc1)CN(CC(=O)[*:2])[*:1]; Phe(4-F) = N[C@@H](Cc1ccc(F)cc1)C(=O)O
# Key:
# Nociceptin receptor [1] = molecular target: T1, Nociceptin receptor (Homo sapiens, UniProt P41146); test: Receptor binding affinity for recombinant human N/OFQ peptide receptor (NOP) expressed in chinese hamster ovary cells; assay type: cell-based, CHO
# T1 sequence (P41146 whole entry): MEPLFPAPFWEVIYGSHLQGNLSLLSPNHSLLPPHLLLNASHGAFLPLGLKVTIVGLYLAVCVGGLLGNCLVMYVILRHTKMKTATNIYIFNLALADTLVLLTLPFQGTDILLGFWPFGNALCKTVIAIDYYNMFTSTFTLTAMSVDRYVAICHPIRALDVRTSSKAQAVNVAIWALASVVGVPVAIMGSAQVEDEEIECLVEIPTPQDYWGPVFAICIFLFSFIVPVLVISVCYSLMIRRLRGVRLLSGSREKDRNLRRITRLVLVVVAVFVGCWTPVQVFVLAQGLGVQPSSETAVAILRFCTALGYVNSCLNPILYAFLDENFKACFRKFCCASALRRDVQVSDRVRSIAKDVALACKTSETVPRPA
# Nociceptin receptor [2] = molecular target: T1, Nociceptin receptor; test: Agonist potency against GTPgammaS binding in CHO cell membranes expressing human NOP receptor (CHOhNOP)
# Summary of the method: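 Membranes from CHO cells stably expressing human NOP, homogenized in 50 mM Tris-HCl/0.2 mM EGTA. 20 µg homogenate, 1 h at 30 °C. Buffer: Tris-HCl, 1 mM MgCl2, 100 mM NaCl, 0.2 mM EGTA, BSA, bacitracin, 10 µM peptidase inhibitors, 100 µM GDP, 150 pM GTPγ[35S]. Nonspecific binding defined with 10 µM GTPγS.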
# Nociceptin receptor [3] = molecular target: T1, Nociceptin receptor; test: Inhibition of forskolin stimulated cAMP levels in CHO cells expressing the human NOP receptor (CHOhNOP)
# [4] = molecular target: Nociceptin receptor (Mus musculus) (UniProt P35377); test: Maximal inhibition of electrically evoked contraction of mouse vas deferens at 10 uM; assay type: functional, tissue-based
# Chain of Nociceptin receptor (Mus musculus) (P35377 whole entry): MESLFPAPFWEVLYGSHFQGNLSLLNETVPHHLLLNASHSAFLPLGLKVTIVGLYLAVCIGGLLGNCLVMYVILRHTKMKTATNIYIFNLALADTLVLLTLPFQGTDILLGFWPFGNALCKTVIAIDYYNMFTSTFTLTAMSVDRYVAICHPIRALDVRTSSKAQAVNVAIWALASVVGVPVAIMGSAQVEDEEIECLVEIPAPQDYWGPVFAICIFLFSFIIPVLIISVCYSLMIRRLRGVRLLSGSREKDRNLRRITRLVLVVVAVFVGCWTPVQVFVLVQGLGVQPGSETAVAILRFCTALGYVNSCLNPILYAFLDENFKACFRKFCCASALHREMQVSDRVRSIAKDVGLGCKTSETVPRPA
# [5] = molecular target: Nociceptin receptor (Mus musculus) (UniProt P35377); test: Antagonistic potency against N/OFQ in electrically evoked contraction of mouse vas deferens at 10 uM; assay type: functional, tissue-based
# Summary of the method: (§1)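 Male Swiss mice (25-30 g). Vas deferens in 5 mL baths of Mg2+-free Krebs at 33 °C, 0.3 g tension, field-stimulated with supramaximal 1 ms pulses at 0.05 Hz, isotonic recording.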
# [6] = molecular target: Nociceptin receptor (Cavia porcellus) (UniProt P47748); test: Antagonistic potency against N/OFQ in electrically evoked contractions of guinea pig ileum at 10 uM; assay type: functional, tissue-based
# Chain of Nociceptin receptor (Cavia porcellus) (P47748 whole entry): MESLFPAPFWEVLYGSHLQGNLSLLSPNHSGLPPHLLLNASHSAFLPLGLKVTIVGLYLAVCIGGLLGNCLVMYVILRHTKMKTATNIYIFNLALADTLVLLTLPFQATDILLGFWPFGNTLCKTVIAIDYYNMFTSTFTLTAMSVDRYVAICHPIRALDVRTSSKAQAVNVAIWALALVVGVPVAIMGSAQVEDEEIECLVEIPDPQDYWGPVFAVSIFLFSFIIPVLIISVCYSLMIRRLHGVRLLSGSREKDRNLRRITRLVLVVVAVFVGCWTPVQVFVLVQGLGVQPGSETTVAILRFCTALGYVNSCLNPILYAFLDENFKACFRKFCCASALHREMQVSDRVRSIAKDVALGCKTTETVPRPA
# [7] = molecular target: Nociceptin receptor (Cavia porcellus) (UniProt P47748); test: Maximal inhibition of electrically evoked contraction of guinea pig ileum at 10 uM; assay type: functional, tissue-based
# [8] = molecular target: Nociceptin receptor (Mus musculus) (UniProt P35377); test: (§2) Inhibition of electrically evoked contraction of mouse vas deferens; assay type: functional
# Summary of the method: (§3)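 Vas deferens from male Swiss mice (25-30 g), in Mg2+-free Krebs at 33 °C under 0.3 g resting tension. Field-stimulated with 1 ms supramaximal pulses at 0.05 Hz; twitches recorded isotonically. After ~1 h equilibration, cumulative concentration-response curves in 0.5 log steps. […] 5-8 experiments.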
# [9] = molecular target: Nociceptin receptor (Cavia porcellus) (UniProt P47748); test: Inhibition of electrically evoked contraction of guinea pig ileum at 10 uM; assay type: functional, tissue-based
# Nociceptin receptor [10] = molecular target: T1, Nociceptin receptor; test: Agonist potency against GTPgammaS binding in CHO cell membranes expressing the human NOP receptor (CHOhNOP)
# Nociceptin receptor [11] = molecular target: Nociceptin receptor (Mus musculus, UniProt P35377); test: as §2; assay type: functional; summary of the method: as §3
# Chain of Nociceptin receptor (Mus musculus, UniProt P35377) (P35377 whole entry): as the sequence (P35377 whole entry) above
# [12] = molecular target: Nociceptin receptor (Mus musculus) (UniProt P35377); test: Inhibition of electrically evoked contraction of mouse vas deferens at 10 uM; assay type: functional
# Nociceptin receptor [13] = molecular target: T1, Nociceptin receptor; details: CHO
# Nociceptin receptor [14] = molecular target: T1, Nociceptin receptor; test: Inhibition of forskolin stimulated cAMP levels in CHO […] expressing the human NOP receptor (CHOhNOP); assay type: functional, cell-based
# [15] = molecular target: Nociceptin receptor (Cavia porcellus) (UniProt P47748); test: Antagonistic potency against N/OFQ in electrically evoked contractions of guinea pig ileum at 1 uM; assay type: functional, tissue-based
# [16] = molecular target: Nociceptin receptor (Mus musculus) (UniProt P35377); test: Antagonistic potency against N/OFQ in electrically evoked contraction of mouse vas deferens at 1 uM; assay type: functional, tissue-based; summary of the method: as §1
# Nociceptin receptor [17] = molecular target: T1, Nociceptin receptor; test: Antagonistic potency against N/OFQ induced GTPgammaS binding to human NOP receptor expressed in CHO cell membranes at 0.1 uM; assay type: functional
# Nociceptin receptor [18] = molecular target: T1, Nociceptin receptor; test: Agonist potency against GTPgammaS binding in CHO cell membranes expressing the human NOP receptor (CHOhNOP) at 0.1 uM
# Summary of the method: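 CHOhNOP membranes (20 µg) incubated 1 h at 30 °C with gentle shaking in 50 mM Tris-HCl, 1 mM MgCl2, 100 mM NaCl, 0.2 mM EGTA, 1 mg/mL BSA, 150 µM bacitracin, 10 µM peptidase inhibitors, 100 µM GDP, 150 pM GTPγ[35S]. Nonspecific binding with 10 µM GTPγS; vacuum filtration. Data as stimulation factors (ligand/basal specific DPM); pEC50 derived.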
smiles,measurement,setting,value
C[C@H](NC(=O)CNC(=O)[C@@H](NC(=O)[C@H](Cc1ccc(F)cc1)NC(=O)CNC(=O)CNC(=O)CNCc1ccccc1)[C@@H](C)O)C(=O)N[C@@H](CCCN=C(N)N)C(=O)N[C@@H](CCCCN)C(=O)N[C@@H](CO)C(=O)N[C@@H](C)C(=O)N[C@@H](CCCN=C(N)N)C(=O)N[C@@H](CCCCN)C(=O)N[C@@H](CCCN=C(N)N)C(=O)N[C@@H](CCCCN)C(=O)N[C@@H](CC(N)=O)C(=O)N[C@@H](CCC(N)=O)C(N)=O,Ki,Nociceptin receptor [1],0.0251 nM
same,EC50,Nociceptin receptor [2],0.407 nM
same,EC50,Nociceptin receptor [3],4.9 nM
CC(C)C[C@H](NC(=O)[C@H](CCCCN)NC(=O)[C@H](CCCN=C(N)N)NC(=O)[C@H](C)NC(=O)[C@H](CO)NC(=O)[C@H](CCCCN)NC(=O)[C@H](CCCN=C(N)N)NC(=O)[C@H](C)NC(=O)CNC(=O)[C@@H](NC(=O)[C@H](Cc1ccccc1)NC(=O)CNC(=O)CNC(=O)CNCc1ccccc1)[C@@H](C)O)C(=O)N[C@@H](C)C(=O)N[C@@H](CC(N)=O)C(=O)N[C@@H](CCC(N)=O)C(N)=O,Emax,[4],inactive
same,pKb,[5],6.07
same,pKb,[6],6.21
same,Emax,[7],inactive
same,Log EC50,[8],inactive
same,Log EC50,[9],inactive
C[C@H](NC(=O)CNC(=O)[C@@H](NC(=O)[C@H](Cc1ccc(F)cc1)NC(=O)CNC(=O)CNC[C@@H](N)Cc1ccccc1)[C@@H](C)O)C(=O)N[C@@H](CCCN=C(N)N)C(=O)N[C@@H](CCCCN)C(=O)N[C@@H](CO)C(=O)N[C@@H](C)C(=O)N[C@@H](CCCN=C(N)N)C(=O)N[C@@H](CCCCN)C(=O)N[C@@H](CCCN=C(N)N)C(=O)N[C@@H](CCCCN)C(=O)N[C@@H](CC(N)=O)C(=O)N[C@@H](CCC(N)=O)C(N)=O (H-[X1]G[Phe(4-F)]TGARKSARKRKNQ-NH2),Ki,Nociceptin receptor [1],0.02 nM
same,EC50,Nociceptin receptor [10],0.209 nM
same,EC50,Nociceptin receptor [3],0.302 nM
same,EC50,Nociceptin receptor [11],1.02 nM
C[C@H](NC(=O)CNC(=O)[C@@H](NC(=O)[C@H](Cc1ccccc1)NC(=O)CNC(=O)CNC(=O)CNCc1ccccc1)[C@@H](C)O)C(=O)N[C@@H](CCCN=C(N)N)C(=O)N[C@@H](CCCCN)C(=O)N[C@@H](CO)C(=O)N[C@@H](C)C(=O)N[C@@H](CCCN=C(N)N)C(=O)N[C@@H](CCCCN)C(=O)N[C@@H](CCCN=C(N)N)C(=O)N[C@@H](CCCCN)C(=O)N[C@@H](CC(N)=O)C(=O)N[C@@H](CCC(=O)N(N)N)C(=O)NN,Log EC50,[12],inactive
same,pKb,Nociceptin receptor [13],7.11
same,Log EC50,Nociceptin receptor [14],inactive
same,pKb,[15],6.79
same,pKb,[16],7.24
same,Emax,[4],inactive
same,pKb,Nociceptin receptor [17],9.13
same,Emax,[7],inactive
same,Log EC50,[9],inactive
same,Log EC50,Nociceptin receptor [18],inactive

# Reference: ChEMBL document CHEMBL1142699 (J Med Chem, 2005)
